# Measured values taken from BindingDB's records for doi:10.1021/jm050754u (Abbott Laboratories, 2006).
# Target: Bcl-2-like protein 1 (Homo sapiens, UniProt Q07817)
# Assay: Activity towards mouse FL5.12 cell line transfected with Bcl-XL in presence of gelatin
# Method in brief: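 Bcl-XL-transfected murine FL5.12 (IL-3 dependent) grown in RPMI with 10% FBS and WEHI-3B conditioned medium as the IL-3 source. Switched to IL-3-depleted, FBS-free medium for 2 days. Then placed in gelatin assay medium (3.4 mg/mL bovine gelatin) or 3% FBS assay medium. Serial compound dilutions added for 24 h. Viability read by MTS or CellTiter-Glo; duplicate values per determination; EC50.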
# Sequence of Bcl-2-like protein 1 (Q07817 whole entry): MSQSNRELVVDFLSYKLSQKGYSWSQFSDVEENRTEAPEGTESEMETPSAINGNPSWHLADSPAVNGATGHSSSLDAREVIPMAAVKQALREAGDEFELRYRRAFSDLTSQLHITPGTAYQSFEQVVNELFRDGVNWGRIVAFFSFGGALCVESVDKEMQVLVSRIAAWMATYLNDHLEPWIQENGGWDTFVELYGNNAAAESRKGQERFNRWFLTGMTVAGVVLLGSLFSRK
row,EC50 [nM],Structure (SMILES)
1,3050,COc1cc(CCCN2CCOCC2)ccc1-c1ccc(C(=O)NS(=O)(=O)c2ccc(N[C@H](CCCCN)CSc3ccccc3)c([N+](=O)[O-])c2)cc1 [4-((R)-5-amino-1-phenylsulfanylmethylpentylamino)-N-[2'-methoxy-4'-(3-morpholin-4-ylpropyl)biphenyl-4-carbonyl]-3-nitrobenzenesulfonamide]

# Target: not listed separately
# Assay: Activity towards mouse FL5.12 cell line transfected with Bcl-XL in presence of gelatin
row,EC50 [nM],Structure (SMILES)
1,2140,"CN(C)C(=O)C[C@H](CSc1ccccc1)Nc1ccc(S(=O)(=O)NC(=O)c2ccc(N3CCC(C)(C)CC3)cc2)cc1[N+](=O)[O-] [(R)-3-{4-[4-(4,4-dimethylpiperidin-1-yl)benzoylsulfamoyl]-2-nitrophenylamino}-N,N-dimethyl-4-phenylsulfanylbutyramide]"
2,2000,"CN(C)CCC[C@H](CSc1ccccc1)Nc1ccc(S(=O)(=O)NC(=O)c2ccc(N3CCC(C)(C)CC3)cc2)cc1[N+](=O)[O-] [4-((R)-4-dimethylamino-1-phenylsulfanylmethylbutylamino)-N-[4-(4,4-dimethylpiperidin-1-yl)benzoyl]-3-nitrobenzenesulfonamide]"
3,9500,"CN(C)CC[C@@H](CSc1ccccc1)Nc1ccc(S(=O)(=O)NC(=O)c2ccc(N3CCC(C)(C)CC3)cc2)cc1[N+](=O)[O-] [4-((S)-3-dimethylamino-1-phenylsulfanylmethylpropylamino)--[4-(4,4-dimethylpiperidin-1-yl)benzoyl]-3-nitrobenzenesulfonamide]"
4,1080,"CN(C)CCCC[C@H](CSc1ccccc1)Nc1ccc(S(=O)(=O)NC(=O)c2ccc(N3CCC(C)(C)CC3)cc2)cc1[N+](=O)[O-] [4-((R)-5-dimethylamino-1-phenylsulfanylmethylpentylamino)-N-[4-(4,4-dimethylpiperidin-1-yl)benzoyl]-3-nitrobenzenesulfonamide]"
5,4130,"CC1(C)CCN(c2ccc(C(=O)NS(=O)(=O)c3ccc(N[C@H](CCCCN)CSc4ccccc4)c([N+](=O)[O-])c3)cc2)CC1 [4-((R)-5-amino-1-phenylsulfanylmethylpentylamino)-N-[4-(4,4-dimethylpiperidin-1-yl)benzoyl]-3-nitrobenzenesulfonamide]"
6,4200,"CC1(C)CCN(c2ccc(C(=O)NS(=O)(=O)c3ccc(N[C@@H](CCN4CCOCC4)CSc4ccccc4)c([N+](=O)[O-])c3)cc2)CC1 [N-[4-(4,4-dimethylpiperidin-1-yl)benzoyl]-4-((S)-3-morpholin-4-yl-1-phenylsulfanylmethylpropylamino)-3-nitrobenzenesulfonamide]"

# Second part, the compound before the results:
row,Structure (SMILES),EC50 [nM]
1,COc1cc(CCCN2CCOCC2)ccc1-c1ccc(C(=O)NS(=O)(=O)c2ccc(N[C@@H](CCN(C)C)CSc3ccccc3)c([N+](=O)[O-])c2)cc1 [4-((S)-3-dimethylamino-1-phenylsulfanylmethylpropylamino)-N-[2'-methoxy-4'-(3-morpholin-4-ylpropyl)biphenyl-4-carbonyl]-3-nitrobenzenesulfonamide],32500
2,COc1cc(CCCN2CCOCC2)ccc1-c1ccc(C(=O)NS(=O)(=O)c2ccc(N[C@H](CCCN(C)C)CSc3ccccc3)c([N+](=O)[O-])c2)cc1 [4-((R)-4-Dimethylamino-1-phenylsulfanylmethylbutylamino)-N-[2'-methoxy-4'-(3-morpholin-4-ylpropyl)biphenyl-4-carbonyl]-3-nitrobenzenesulfonamide],3010
3,COc1cc(CCCN2CCOCC2)ccc1-c1ccc(C(=O)NS(=O)(=O)c2ccc(N[C@H](CCCCN(C)C)CSc3ccccc3)c([N+](=O)[O-])c2)cc1 [4-((R)-5-dimethylamino-1-phenylsulfanylmethylpentylamino)-N-[2'-methoxy-4'-(3-morpholin-4-ylpropyl)biphenyl-4-carbonyl]-3-nitrobenzenesulfonamide],1200
4,COc1cc(CCCN2CCOCC2)ccc1-c1ccc(C(=O)NS(=O)(=O)c2ccc(N[C@H](CCN3CCOCC3)CSc3ccccc3)c([N+](=O)[O-])c2)cc1 [N-[2'-methoxy-4'-(3-morpholin-4-ylpropyl)biphenyl-4-carbonyl]-4-((R)-3-morpholin-4-yl-1-phenylsulfanylmethylpropylamino)-3-nitrobenzenesulfonamide],382
5,"CC1(C)CCN(c2ccc(C(=O)NS(=O)(=O)c3ccc(N[C@H](CCN4CCOCC4)CSc4ccccc4)c([N+](=O)[O-])c3)cc2)CC1 [N-[4-(4,4-dimethylpiperidin-1-yl)benzoyl]-4-((R)-3-morpholin-4-yl-1-phenylsulfanylmethylpropylamino)-3-nitrobenzenesulfonamide]",368
6,"COc1cc(CCCN2CCOCC2)ccc1-c1ccc(C(=O)NS(=O)(=O)c2ccc(N[C@@H](CSc3ccccc3)CC(=O)N(C)C)c([N+](=O)[O-])c2)cc1 [(R)-3-(4-{[2'-methoxy-4'-(3-morpholin-4-ylpropyl)biphenyl-4-carbonyl]sulfamoyl}-2-nitrophenylamino)-N,N-dimethyl-4-phenylsulfanylbutyramide]",1280
7,COc1cc(CCCN2CCOCC2)ccc1-c1ccc(C(=O)NS(=O)(=O)c2ccc(N[C@H](CCN(C)C)CSc3ccccc3)c([N+](=O)[O-])c2)cc1 [4-((R)-3-dimethylamino-1-phenylsulfanylmethylpropylamino)-N-[2'-methoxy-4'-(3-morpholin-4-ylpropyl)biphenyl-4-carbonyl]-3-nitrobenzenesulfonamide],399
